According to ChEMBL document CHEMBL4334452, “Monosaccharide Analogues of Anticancer Peptide R-Lycosin-I: Role of Monosaccharide Conjugation in Complexation and the Potential of Lung Cancer Targeting and Therapy” (J Med Chem, 2019):
Calls of active or inactive are those of the source. The calls are words filed in the database; no cut-off is given here. *1 amine or outer side, *2 acyl side, *3 side chain or, on linkers, in order; H or OH if unused. Where a SMILES comes first, the peptide text is derived from it. The star is where a group is joined. NH(CH2)3O(βDGlc) = OC[C@H]1O[C@@H](OCCCN*)[C@H](O)[C@@H](O)[C@@H]1O; Glutaryl = O=C(CCCC(=O)[*:2])[*:1]

What was measured:
A549 [1] = assay: Induction of apoptosis in human A549 cells assessed as increase in caspase-3 activity at 15 uM measured after 24 hrs by Ac-DEVD-pNA substrate based assay relative to control; format: functional
Summary of the method: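 A549 cells treated 24 h with 15 µM peptide, or medium as control. Cells lysed, and supernatant incubated with Ac-DEVD-pNA (2 mM). Absorbance read at 405 nm; activity ratio expressed against blank control, n=3.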

A549 [2] = assay: Induction of apoptosis in human A549 cells assessed as appearance of surface bubbling at 15 uM measured after 24 hrs by scanning electron microscopic analysis; format: functional, cell-based
A549 [3] = assay: Induction of apoptosis in human A549 cells assessed as appearance of apoptotic bodies at 15 uM measured after 24 hrs by scanning electron microscopic analysis; format: functional, cell-based
[4] = biological target: T1, Solute carrier family 2, facilitated glucose transporter member 1 (Homo sapiens) (UniProt P11166); assay: Binding affinity to GLUT1 in human A549 cells assessed as cytotoxicity by measuring increase in LDH release at 25 uM measured after 2 hrs; format: cell-based
T1 sequence (whole entry): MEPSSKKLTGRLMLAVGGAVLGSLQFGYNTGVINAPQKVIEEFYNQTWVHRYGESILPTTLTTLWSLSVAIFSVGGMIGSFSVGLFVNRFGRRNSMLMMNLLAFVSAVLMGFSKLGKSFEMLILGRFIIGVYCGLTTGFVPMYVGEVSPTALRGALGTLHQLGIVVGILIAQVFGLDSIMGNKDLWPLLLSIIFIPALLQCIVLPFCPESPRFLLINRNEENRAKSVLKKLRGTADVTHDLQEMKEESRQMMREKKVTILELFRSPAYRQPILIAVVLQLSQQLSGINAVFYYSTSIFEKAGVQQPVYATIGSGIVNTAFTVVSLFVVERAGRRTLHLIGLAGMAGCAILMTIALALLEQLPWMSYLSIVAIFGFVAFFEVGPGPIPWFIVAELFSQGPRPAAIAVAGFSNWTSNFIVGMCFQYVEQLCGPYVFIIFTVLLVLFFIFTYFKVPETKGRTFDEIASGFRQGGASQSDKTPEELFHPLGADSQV
Summary of the method: (§1)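 A549 cells at 2×10^3/well, allowed to adhere overnight, then exposed to peptide over a concentration series for 2 h. LDH release measured with a kit, absorbance at 490 nm. 1% Triton X-100 taken as 100% release; n=3.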

[5] = biological target: T1, Solute carrier family 2, facilitated glucose transporter member 1 (Homo sapiens); assay: Binding affinity to GLUT1 in human A549 cells assessed as cytotoxicity by measuring reduction in cell viability at 15 uM by trypan blue staining-based assay
Summary of the method: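 A549 cells stained with trypan blue after peptide treatment at 15 µM. Dead cells appear blue and live cells unstained; live cells were counted.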

A549 [6] = assay: Induction of apoptosis in human A549 cells assessed as necrotic cells at 8 uM measured after 4 hrs by Annexin V-FITC/propidium iodide staining-based flow cytometry (reference value: 0.51%); format: functional
Summary of the method: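 A549 cells grown 24 h, trypsinized, then resuspended in medium with 8 µM peptide for 4 h at 37 °C. Cells washed with cold PBS, stained with Annexin V-FITC/PI, and analysed by flow cytometry.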

[7] = biological target: T1, Solute carrier family 2, facilitated glucose transporter member 1 (Homo sapiens); assay: Binding affinity to GLUT1 in human A549 cells assessed as cytotoxicity by measuring reduction in cell viability at 12.5 uM measured after 2 hrs in presence of GLUT1 inhibitor STF-31 by CCK8 assay; format: cell-based
Summary of the method: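 A549 cells at 2×10^3/well, grown overnight, then preincubated 4 h in F12K/10% FBS with or without STF-31 (1 µM final). […] Incubated a further 2 h at 37 °C; viability by CCK-8.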

A549 [8] = assay: Induction of morphological changes in human A549 cells assessed as disruption of cell membrane at 15 uM measured after 24 hrs by scanning electron microscopic analysis; format: functional, cell-based
Summary of the method: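 A549 cells pre-seeded on mica sheets for 24 h at 37°C, then exposed to 15 μM peptide for 24 h at 37°C. Cells were PBS-washed twice, fixed in 4% paraformaldehyde for 15 min, dehydrated through graded ethanol and imaged by SEM at 15 kV. Untreated cells served as control.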

[9] = biological target: T1, Solute carrier family 2, facilitated glucose transporter member 1 (Homo sapiens); assay: Binding affinity to GLUT1 in human A549 cells assessed as cytotoxicity by measuring LDH release at 12.5 uM measured after 2 hrs relative to control; format: cell-based; summary of the method: as §1
A549 [10] = assay: Induction of morphological changes in 3D spheroids of human A549 cells assessed as cell shrinkage at 30 uM treated every 2 days for 6 days measured every 3 days during compound dosing by microscopic analysis; format: functional, cell-based
Summary of the method: (§2)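 A549 3D spheroids, one per well, in 10% medium with peptide at 30 µM final. Dosed at day 0, then re-added at days 2 and 4, for 6 days total. Spheroids washed thrice, then imaged and sized at days 0, 3 and 6. Viability read by CCK-8.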

A549 [11] = assay: Induction of morphological changes in 3D spheroids of human A549 cells assessed as dissociation of 3D structure at 30 uM treated every 2 days for 6 days measured every 3 days during compound dosing by microscopic analysis; format: functional, cell-based; summary of the method: as §2
[12] = biological target: T1, Solute carrier family 2, facilitated glucose transporter member 1 (Homo sapiens); assay: Binding affinity to GLUT1 in human A549 cells harboring luciferase gene assessed as cytotoxicity by measuring reduction in cell viability after 24 hrs by CCK8 assay; format: cell-based
[13] = Drug uptake in liver of Balb/c nu/nu mouse xenografted with human A549 cells expressing luciferase gene at 9 mg/kg, ip measured after 6 hrs by fluorescence assay; format: ADME, organism-based; settings: in vivo
[14] = Drug uptake in liver of Balb/c nu/nu mouse xenografted with human A549 cells expressing luciferase gene at 3 mg/kg administered intratumorally measured after 6 hrs by fluorescence assay; format: ADME, organism-based; settings: in vivo, other
[15] = Drug uptake in heart of Balb/c nu/nu mouse xenografted with human A549 cells expressing luciferase gene at 9 mg/kg, ip measured after 6 hrs by fluorescence assay; format: ADME, organism-based; settings: in vivo
[16] = Drug uptake in heart of Balb/c nu/nu mouse xenografted with human A549 cells expressing luciferase gene at 3 mg/kg administered intratumorally measured after 6 hrs by fluorescence assay; format: ADME, organism-based; settings: in vivo, other
[17] = Drug uptake in tumor of Balb/c nu/nu mouse xenografted with human A549 cells expressing luciferase gene at 9 mg/kg, ip measured after 6 hrs by fluorescence assay; format: ADME, organism-based, Neoplasm; settings: in vivo
[18] = Drug uptake in tumor of Balb/c nu/nu mouse xenografted with human A549 cells expressing luciferase gene at 3 mg/kg administered intratumorally measured after 6 hrs by fluorescence assay; format: ADME, organism-based, Neoplasm; settings: in vivo, other
A549 [19] = assay: Antitumor activity against human A549 cells expressing luciferase gene xenografted in Balb/c nu/nu mouse assessed as increase in apoptotic cells at 9 mg/kg, ip administered every 2 days for seven times measured on day 14 by TUNEL assay; format: functional, organism-based
Summary of the method: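 Male BALB/c nu/nu mice, 4-6 weeks old, carrying subcutaneous A549-luciferase xenografts in the right back. Dosing started when tumors reached 100-200 mm³ (day 0), five per group. Peptide was given at 9 mg/kg i.p. in 200 µL every other day for 7 doses; PBS served as control. Bioluminescent imaging on day 14; tumor size and body weight tracked. Tumors fixed in paraformaldehyde, paraffin-sectioned, TUNEL-stained.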

Drug uptake [13]	Drug uptake [14]	Drug uptake [15]	Drug uptake [16]	Drug uptake [17]	Drug uptake [18]	SMILES	fold change (FC) (A549 [1])	Activity (A549 [2])	Activity (A549 [3])	Activity [4]	Activity [5]	Activity (A549 [6])	Activity [7]	Activity (A549 [8])	Activity [9]	Activity (A549 [10])	Activity (A549 [11])	Activity [12]	Activity (A549 [19])
Active	Active	Active	Active	–	–	CC[C@H](C)[C@H](NC(=O)[C@H](Cc1ccccc1)NC(=O)[C@H](CCCNC(=N)N)NC(=O)[C@H](C)NC(=O)[C@@H](NC(=O)[C@H](CO)NC(=O)[C@H](CCCNC(=N)N)NC(=O)[C@H](CCSC)NC(=O)[C@H](C)NC(=O)[C@H](CCCNC(=N)N)NC(=O)[C@H](Cc1ccccc1)NC(=O)[C@H](Cc1c[nH]c2ccccc12)NC(=O)CNC(=O)[C@@H](N)CCCNC(=N)N)[C@@H](C)CC)C(=O)N[C@@H](C)C(=O)N[C@@H](CCCNC(=N)N)C(=O)N[C@@H](CCC(=O)O)C(=O)N[C@@H](CCCNC(=N)N)C(=O)N[C@@H](CC(C)C)C(=O)N[C@@H](CCCNC(=N)N)C(=O)N[C@@H](CCC(=O)O)C(=O)N[C@@H](Cc1cnc[nH]1)C(=O)N[C@@H](CC(C)C)C(=O)O (H-RGWFRAMRSIARFIARERLREHL-OH)	1.5	Active	Active	Active	Active	0.75%	Active	Active	> 30%	Active	Active	Active	–
Active	Active	Active	Active	Active	Active	CC[C@H](C)[C@H](NC(=O)[C@H](Cc1ccccc1)NC(=O)[C@H](CCCNC(=N)N)NC(=O)[C@H](C)NC(=O)[C@@H](NC(=O)[C@H](CO)NC(=O)[C@H](CCCNC(=N)N)NC(=O)[C@H](CCSC)NC(=O)[C@H](C)NC(=O)[C@H](CCCNC(=N)N)NC(=O)[C@H](Cc1ccccc1)NC(=O)[C@H](Cc1c[nH]c2ccccc12)NC(=O)CNC(=O)[C@H](CCCNC(=N)N)NC(=O)CCCC(=O)NCCCO[C@@H]1O[C@H](CO)[C@@H](O)[C@H](O)[C@H]1O)[C@@H](C)CC)C(=O)N[C@@H](C)C(=O)N[C@@H](CCCNC(=N)N)C(=O)N[C@@H](CCC(=O)O)C(=O)N[C@@H](CCCNC(=N)N)C(=O)N[C@@H](CC(C)C)C(=O)N[C@@H](CCCNC(=N)N)C(=O)N[C@@H](CCC(=O)O)C(=O)N[C@@H](Cc1cnc[nH]1)C(=O)N[C@@H](CC(C)C)C(=O)O ({NH(CH2)3O(βDGlc)-Glutaryl}-RGWFRAMRSIARFIARERLREHL-OH)	1.5	Active	Active	Active	Active	0.57%	–	Active	> 30%	Active	Active	Active	Active
